Bioassay records deposited in PubChem BioAssay by Johns Hopkins Ion Channel Center.
KCNK3 block: human KCNK3 channel inhibition, primary screen; O14649; CHO-KCNK3 thallium flux, FluxOR fluorescence; stronger effect = lower value; B-score at 10 µM; 340,000 tested, 0.84% active;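 active = B-score under library mean minus 4 SD, starting fluorescence ratio at most library mean plus 5 SD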;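 note: more negative B-score means stronger inhibition of thallium flux through KCNK3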
hERG protect: compounds protecting human hERG from proarrhythmic drug block; Q12809; CHO-hERG, FluxOR thallium flux, dofetilide IC70 present; activation (rescue from dofetilide block), less the hit threshold, % at 10 µM; 310,000 tested, 0.51% active;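 active = activation above the mean of controls blocked by dofetilide plus 5 SD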;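 note: thallium influx through hERG after potassium depolarization seen as dye fluorescence rise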
KCNQ1 pot: human KCNQ1 channel potentiation or activation. P51787. CHO-K1 KCNQ1, thallium flux FluxOR fluorescence; stronger effect = higher value. B-score at 10 µM. 310,000 tested, 0.35% active. AID 2648;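 active = fluorescence ratio B-score, a plate-corrected score, at least three library SD, with initial intensity B-score within 5 SD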
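Test system: CHO-K1 cells stably expressing KCNQ1 / Medium: assay buffer / Also added: depolarizing K+/Tl+ stimulus, K2SO4 and Tl2SO4 each 12.5 mM in 5x stock / Incubation: 90 min dye loading and 20 min compound exposure, both at room temperature / Signal: thallium influx via FluxOR fluorescence, kinetic imaging / Evaluation: B score of baseline-normalized fluorescence ratio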
KCNQ1 inh: inhibitors of human KCNQ1 potassium channel | CHO-K1 KCNQ1, FluxOR thallium flux fluorescence; stronger effect = higher value | B-score at 10 µM | 310,000 tested, 1.3% active;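 active = compounds whose thallium flux B-score, printed positive for inhibition, exceeds three library SD while starting fluorescence stays within three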;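 note: channel opened by potassium depolarization with thallium stimulus after 20 min compound exposure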
KCNK9 inh: human KCNK9 channel inhibition. HEK293 KCNK9, FluxOR thallium flux fluorescence; stronger effect = lower value. B-score at 10 µM. 310,000 tested, 1.2% active. AID 488922;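 active = ratio B-score over 3 SD below the library mean, with starting fluorescence within 5 SD of its mean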;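 note: negative B-score means less thallium flux so channel inhibition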
KCNK3 confirm: human KCNK3 channel inhibition, confirmation assay. shares compounds with KCNK3 block. CHO-KCNK3 thallium flux, FluxOR fluorescence; 0% buffer, 100% carvedilol maximal block. 2,400 tested, 99% active. ratio percent of control, % at 10 µM. AID 651638;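 active = ratio percent of control, averaged over triplicates, above buffer control mean plus 5 SD, cut at about 64% in these data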;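 note: ratio is the fluorescence rise from min to max over baseline after thallium stimulus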
KCNK3 noninduced: KCNK3 inhibitor counter-screen hit in non-induced cells; non-induced KCNK3 parental cells, FluxOR thallium flux; stronger effect = lower value; thallium flux ratio (lower = more inhibition) at 10 µM; shares compounds with KCNK3 block; 2,400 tested, 40% active; AID 651747;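 active = thallium flux ratio, averaged over three wells, more than 5 SD below the buffer control mean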;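 note: host cells are CHO cells without KCNK3 induction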
Each line names hits and unclear results; the compound was inactive in the other large screens (follow-up assays come after a bar, where shown). Hits are enriched below; roughly 3.1% of the tested compounds scored in any of these assays.

CSc1cccc(NC(=O)/C=C/c2cccc(Cl)c2)c1	KCNK3 block -11, KCNQ1 inh 11 | KCNK3 confirm 128 | KCNK3 noninduced 0.16
CC(NC(=O)C(C)N1CCN(Cc2ccccc2)CC1)c1ccc(F)cc1 (centres undefined)	none
CC(OC(=O)Cn1cnc2c1c(=O)n(C)c(=O)n2C)C(=O)NC(C)c1ccc(Cl)cc1Cl (centres undefined)	none
O=C(COc1cccc2cccnc12)N/N=C/c1cccn1-c1ccc(F)cc1	KCNK3 block -8.71 | KCNK3 confirm 108.3 | KCNK3 noninduced inactive
CSCCC(NC(=O)c1ccc(Cl)cc1Cl)C(=O)NNC(=O)c1ccncc1 (centres undefined)	none (no result: hERG protect, KCNQ1 pot, KCNQ1 inh, KCNK9 inh)
N#Cc1cn(N2CCCCC2)c(=O)[nH]c1=O	none
OCCN(CCO)c1ccc2ccccc2c1	none
O=C(COC(=O)c1cc(Br)ccc1O)Nc1cc(S(=O)(=O)N2CCCC2)ccc1Cl	KCNK3 block -9.5, KCNK9 inh -6.6 | KCNK3 confirm 96 | KCNK3 noninduced inactive
CCOC(=O)N1CCN(C(=O)CSc2ccc3nnc(CCNC(=O)c4ccc(OC)cc4)n3n2)CC1	none
COc1ccc(OC)c(NC(=O)CN2C(=O)COc3ccc(S(=O)(=O)N4CCCC4)cc32)c1	KCNK3 block -10 | KCNK3 confirm 96 | KCNK3 noninduced inactive
COc1ccc2c(C)cc(N3CCN(c4ccc(F)cc4)CC3)nc2c1	KCNK3 block -9.53 | KCNK3 confirm 114.3 | KCNK3 noninduced inactive
O=C(Nc1ccccc1N1CCCCC1)c1ccc(OC(F)F)cc1	KCNK3 block -12, KCNK9 inh -7.3 | KCNK3 confirm 92 | KCNK3 noninduced inactive
C=CCc1cccc(/C=N/NC(=O)c2ccccc2OC)c1O	KCNK3 block -9.5, KCNK9 inh -7.7 | KCNK3 confirm 94 | KCNK3 noninduced inactive
Cc1oc(-c2ccccc2)cc1C(=O)Nc1cccc2ccccc12	KCNK3 block -11 | KCNK3 confirm 119 | KCNK3 noninduced 0.16
COc1cccc(-c2cc(C(=O)N3CCCc4ccccc43)no2)c1	KCNK3 block -12 | KCNK3 confirm 115 | KCNK3 noninduced inactive
O=C(Nc1cccc(NC(=O)c2ccco2)n1)c1ccco1	none
C=CCC[C@H](Cc1ccc(F)cc1)C(=O)OC[C@@H](NC(=O)[C@H](CC=C)CC(=O)NCCO)c1ccccc1	none (no result: hERG protect, KCNQ1 pot, KCNQ1 inh, KCNK9 inh)
CCOc1ccc(/C=N/NC(=O)Cc2csc(Nc3cccc(C(F)(F)F)c3)n2)cc1	KCNK3 block -11 | KCNK3 confirm 106 | KCNK3 noninduced inactive
COc1cc(NC(=O)CSCC(=O)Nc2cc(OC)cc(OC)c2)cc(OC)c1	none (no result: KCNK3 block)
COc1cc(CC(=O)OCC(=O)NCc2cccs2)cc(OC)c1OC	none (no result: hERG protect, KCNQ1 pot, KCNQ1 inh, KCNK9 inh)
Cc1cc(C)c(NC(=O)/C(=C/c2ccco2)c2ccccc2)c(C)c1	KCNK3 block -9 | KCNK3 confirm 108 | KCNK3 noninduced inactive
CC(=O)c1ccc(N2CCN(C(=O)Nc3cccc(F)c3)CC2)cc1	none
O=C(CC(c1ccccc1)c1ccccc1)Nc1ccc(O)cc1	KCNK3 block -9.7 | KCNK3 confirm 88 | KCNK3 noninduced inactive
COc1cccc(CN(C)C(=O)c2ccc(COc3ccc(Cl)cc3)cc2)c1OC	KCNK3 block -11 | KCNK3 confirm 134 | KCNK3 noninduced 0.15
CC(=O)N1N=C2/C(=C/c3ccccc3)CCCC2C1c1ccccc1 (centres undefined)	KCNK3 block -9.6 | KCNK3 confirm 103 | KCNK3 noninduced inactive
CC(C)N(C(=O)CSc1nc(Cc2ccccc2)nc2ccccc12)C(C)C	KCNK3 block -9.5 | KCNK3 confirm 96 | KCNK3 noninduced inactive
O=C(COC(=O)Cn1cnc2ccccc2c1=O)Nc1ccccc1OC(F)F	none (no result: hERG protect, KCNQ1 pot, KCNQ1 inh, KCNK9 inh)
CC(C)c1ccccc1NC(=S)NCC1(N(C)C)CCCCC1	none
COc1ccc(S(=O)(=O)N2CCN(Cc3cccc(OC)c3)CC2)cc1	none
CCOc1ccc(CCNC(=O)COC(=O)c2cccnc2SC)cc1OCC	none
CN(CC(=O)Nc1ccccc1Cl)C(=O)CSc1nnc(N)s1	none
CC1CCCN(CCOCCOc2ccc(Br)cc2Cl)C1 (centres undefined)	none
